Screening results (PubChem)
Only some compounds are listed: those with a hit (about 1.5% of all), similar ones and a draw of the others.
EBI2 antag = antagonists of human EBI2 receptor | inhibition, % at 5 µM | EBI2 beta-arrestin recruitment, luminescence, 7a,25-OHC stimulated | P32249 | 0.81% of 360,000 active; in the data active = inhibition above about 38%;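 note: enzyme fragment complementation signal reports receptor beta-arrestin coupling in cells; 0% = agonist plus DMSO wells and 100% = wells without agonist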
Target sequence (P32249 whole entry, looked up, the tested form may be a part): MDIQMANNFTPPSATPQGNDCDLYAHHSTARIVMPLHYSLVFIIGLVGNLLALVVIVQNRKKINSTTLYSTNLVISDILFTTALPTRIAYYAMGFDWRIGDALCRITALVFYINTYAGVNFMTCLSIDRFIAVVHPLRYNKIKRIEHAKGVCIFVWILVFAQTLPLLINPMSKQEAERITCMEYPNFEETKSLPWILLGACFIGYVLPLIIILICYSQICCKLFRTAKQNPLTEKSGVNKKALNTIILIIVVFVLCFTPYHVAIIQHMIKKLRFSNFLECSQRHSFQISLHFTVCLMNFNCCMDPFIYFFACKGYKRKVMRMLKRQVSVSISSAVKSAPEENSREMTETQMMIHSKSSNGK
APJ ag = APJ receptor agonism. AID 2520. CHO-K1 APJ PathHunter beta-arrestin, luminescence; 0% DMSO wells, 100% apelin. 0.11% of 330,000 active. activation, % at 20 µM. P35414;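 active = activation more than six SD over the plate average, tested at 20 µM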;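 note: 0% = DMSO alone and 100% = apelin-13 at 10 nM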
Target sequence (P35414 whole entry, looked up): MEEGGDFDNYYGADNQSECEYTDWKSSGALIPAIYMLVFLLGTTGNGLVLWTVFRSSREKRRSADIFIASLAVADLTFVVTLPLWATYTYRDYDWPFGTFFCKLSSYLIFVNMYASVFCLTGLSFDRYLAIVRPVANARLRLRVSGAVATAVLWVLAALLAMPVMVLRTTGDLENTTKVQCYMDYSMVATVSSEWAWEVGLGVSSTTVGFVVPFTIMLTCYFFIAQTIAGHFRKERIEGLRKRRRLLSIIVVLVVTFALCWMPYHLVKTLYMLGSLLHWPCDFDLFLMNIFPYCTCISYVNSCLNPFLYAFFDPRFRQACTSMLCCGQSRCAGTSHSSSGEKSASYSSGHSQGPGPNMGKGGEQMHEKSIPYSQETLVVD
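assay system = CHO-K1 APJ beta-arrestin complementation cell line | input = cell density 1000 per well | dosing = compound 20 µM once, DMSO 1% | timing = compound 90 min 25 °C, reagent 1 h | measured by = luminescence from split beta-galactosidase complementation, Galacton Star/Emerald II substrate | read-out basis = APJ agonist activity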
CXCR6 inh = CXCR6 (human) receptor inhibition | O00574 | CHO-K1 PathHunter CXCR6 beta-arrestin, luminescence | inhibition, % at 20 µM | 0.36% of 360,000 active | AID 602244; in the data active = inhibition above about 34%, passing the limit was not always enough;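 note: antagonist mode with CXCL16 agonist at 10 nM final; 0% = 10 nM CXCL16 with DMSO and 100% = unstimulated wells without agonist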
CCR6 antag = CCR6 (human) receptor antagonism; CHO-K1 CCR6 PathHunter beta-arrestin, luminescence, CCL20-stimulated; AID 493098; inhibition, % at 20 µM; P51684; 0.49% of 340,000 active;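 active = compounds whose inhibition of the agonist-driven luminescence signal at 20 µM reaches about 50%, limit read from the data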;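 note: cells stimulated with CCL20 at 14 nM final; plate controls were DMSO with CCL20 for no effect and DMSO without agonist for full effect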
APJ antag = blocks the human apelin receptor APJ | P35414 | inhibition, % at 20 µM | CHO-K1 APJ beta-arrestin complementation, luminescence | 0.32% of 330,000 active;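 active = inhibition above about 40% at 20 µM, limit read from the data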;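 note: cells challenged with 10 nM apelin-13 agonist together with compound; plate controls were apelin-13 plus DMSO wells for no effect and DMSO wells lacking apelin-13 for full effect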
EBI2 conf = confirmation of human EBI2 receptor antagonists; inhibition, % at 5 µM; EBI2 beta-arrestin luminescence, 7a,25-OHC antagonism; 29% of 2,400 active; shares compounds with EBI2 antag;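 active = inhibition of at least 50%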
EBI2 agonist = counter-screen for EBI2 antagonists: EBI2 agonist activity. shares compounds with EBI2 antag. EBI2-expressing cells, agonist mode, luminescence, 60 min; 0% vehicle, 100% 7α,25-dihydroxycholesterol control. activation, % at 5 µM. 2,400 tested, under 10 active;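 active = activation of at least 50%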
bGal cs = counter-screen for EBI2 antagonists: E. coli beta-galactosidase inhibition; inhibition, % at 5 µM; shares compounds with EBI2 antag; purified beta-galactosidase, luminescent Galacton Star, 15 min; 1% of 2,400 active;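 active = replicate-average signal at least 3 plate SD below neutral wells, shown as high inhibition, flagging enzyme-inhibiting false positives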;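 note: 0% = DMSO wells with enzyme and 100% = wells lacking enzyme; higher means stronger loss of beta-gal luminescence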
An asterisk follows results filed as active; · = no result shown.

SMILES	EBI2 antag	APJ ag	CXCR6 inh	CCR6 antag	APJ antag	EBI2 conf	EBI2 agonist	bGal cs
COCCCNC(=O)C[C@H]1C[C@H](C(=O)N(C(C)C)C(C)C)[C@@]2(C)c3[nH]c4cc(-c5ccco5)ccc4c3CCN2C1=O	6.5	·	-3.4	24.7	·	·	·	·
Cc1cc(C)c2cc(C(=O)N3CCC(C(=O)c4ccc(F)cc4)CC3)[nH]c2c1	89.9*	1.1	-3.1	13.6	-1.4	83.7*	1.3	1.2
CCOC(=O)c1[nH]c2ccc(OCC)cc2c1CCCN1C(=O)c2ccccc2C1=O	45.9*	-1.6	4.5	19.6	1.8	44.6	0.0	7.6
COc1ccc(CCNC(=O)c2ccc(F)c(S(=O)(=O)N3CCCCC3)c2)cc1	19.4	·	3.7	·	·	·	·	·
Cc1ccc(CNC(=O)C2CCN(S(=O)(=O)c3ccc(Br)s3)CC2)cc1	91.9*	2.7	0.2	18.7	-9.8	61.2*	-1.5	-5.8
COc1ccccc1C(=O)N1CCCN(C(=O)c2ccccc2OC)CC1	-7.3	0.9	-1.1	8.6	6.5	·	·	·
O=[N+]([O-])c1ccc(N=NN(CCO)CCO)cc1	5.0	-2.7	1.2	10.6	8.6	·	·	·
CN1CCN(NC(=O)/C=C/c2cccc(Cl)c2)CC1	3.4	-1.1	-4.7	5.6	9.6	·	·	·
Cc1cc(C)cc(C(O)c2ncc(-c3ccc4ccccc4c3)[nH]2)c1 (stereo not given)	7.0	·	9.7	·	·	·	·	·
CC(C)Sc1ccc(C(=O)Nc2ccc(F)cc2F)cn1	45.2*	-1.0	7.9	13.1	-7.6	20.4	0.2	12.1
CN1CCN(C(=O)/C=C/c2ccc(Cl)cc2)CC1	92.8*	-0.2	7.1	-3.5	15.1	79.0*	4.2	4.6
CCOc1ccc(NC(=S)Nc2ccc(OCC)cc2)cc1	80.2*	-3.3	4.2	20.7	-17.0	61.8*	0.3	8.1
CCOc1ccc(-c2nc(N)ncc2Oc2ccccc2Br)c(O)c1	29.2	-5.0	4.4	7.9	-2.8	·	·	·
CCC(=O)c1ccc(OC)c(OC)c1OCc1ccccc1	19.2	·	3.8	19.8	·	·	·	·
CC(=O)N1CCOc2ccc(S(=O)(=O)N3CCC(C(=O)NCc4ccc(F)cc4)CC3)cc21	68.7*	2.7	-1.9	-11.6	22.3	56.4*	1.8	-13.2
COc1ccc2cc(C#CC3=CC(=O)C[C@H](c4ccc(F)cc4)C3)ccc2c1	-2.0	·	-5.6	·	·	·	·	·
Cc1ccc(S(=O)(=O)N2CCN(C(=O)c3ccc4ccccc4n3)CC2)c(C)c1	54.6*	-1.6	2.9	2.2	-13.0	45.4	1.2	6.5
CC(C)N(C)c1ncnc2c1ncn2[C@H]1CN(Cc2ccc(F)cc2)C[C@@H](CO)O1	67.5*	·	2.8	·	·	63.0*	1.0	5.1
Cc1ccccc1Nc1c([N+](=O)[O-])ccc2c1=NC1(CCCCC1)N=2	56.1*	2.4	12.4	3.0	-25.6	15.1	1.2	0.8
CN1/C(=C\C(=O)c2cccnc2)C(C)(C)c2ccccc21	-19.3	0.7	-2.4	-11.7	5.7	·	·	·
COc1ccc(OCC(=O)N2CCC(Cc3ccccc3)CC2)cc1	91.6*	-2.2	4.9	10.5	10.8	76.7*	1.9	1.2
Cc1ccc(CN2CCC(c3cc(-c4ccc(Cl)cc4)n[nH]3)CC2)cc1	64.7*	1.8	1.2	20.9	-26.4	40.5	1.7	5.1
O=C(/C=C/c1ccccc1Cl)NCCc1ccccc1	33.0	-2.2	-6.4	17.3	-2.6	·	·	·
Cc1cccc(Nc2nc(-c3c(C)nc4ccccn34)cs2)c1	63.1*	-1.4	1.2	4.1	14.9	54.4*	1.1	7.3
O=C(Nc1ccc(F)c(Cl)c1)c1cc(C2CCCN(C(=O)c3cccs3)C2)on1 (stereo not given)	11.1	·	-0.2	·	·	·	·	·
SMILES	EBI2 antag	APJ ag	CXCR6 inh	CCR6 antag	APJ antag	EBI2 conf	EBI2 agonist	bGal cs
O=C(NCCS(=O)(=O)c1ccc(Br)cc1)c1ccccc1	-6.4	-10.3	-14.9	1.1	9.2	·	·	·
CC(=O)N1CCN(C(=O)C2CCN(S(=O)(=O)c3ccccc3C(F)(F)F)CC2)CC1	-7.6	-3.6	1.0	7.7	4.2	·	·	·
CCc1ccc(-c2n[nH]nc2C2=CC(=O)C[C@H](c3ccc(F)cc3)C2)cc1	53.5*	·	-1.3	·	·	13.5	-1.6	-7.3
COc1ccccc1-c1cc(NC=O)c2ncc(-c3cccc(C(=O)N(C)C)c3)n2c1	75.2*	·	-5.3	·	·	39.7	0.3	8.2
CCCc1cnc(Nc2nc(C(N)Cc3ccc(C(F)(F)F)cc3)cs2)nc1 (stereo not given)	-5.4	·	2.0	·	·	·	·	·
CC(NS(=O)(=O)c1cc2c3c(c1)CCN3C(=O)CC2)c1ccccc1 (stereo not given)	-1.6	·	0.7	·	·	·	·	·
CCc1ccc(S(=O)(=O)Nc2ccc(Br)cn2)cc1	-12.8	-0.1	-9.8	-1.2	14.8	·	·	·
COc1ccc(C(=O)N2CCN(S(=O)(=O)c3ccc(C)cc3C)CC2)cc1OC	47.9*	0.6	-2.9	-0.8	13.4	51.3*	1.9	7.2
Brc1ccc(-c2nnc3sc(CN4CCN(c5ccccc5)CC4)cn23)cc1	75.2*	1.7	-1.6	-7.3	-12.1	39.0	1.0	7.7
COc1ccc(-c2nnc(SCc3nnc(-c4ccc(Cl)cc4)o3)n2-c2ccccc2)cc1	74.2*	-1.0	0.1	14.9	-1.9	43.9	-1.2	-13.0
O=C(Nc1ccc2ccccc2n1)c1ccc(Cl)cc1	61.1*	-2.1	5.2	10.0	6.1	39.0	-0.8	6.8
O=C(Nc1ccc2c(c1)OCCO2)C1c2ccccc2OCC(=O)N1Cc1ccccc1 (stereo not given)	-10.4	·	-6.4	·	·	·	·	·
COc1ccc(-c2cc(C3CCN(Cc4cccc(C(F)(F)F)c4)CC3)[nH]n2)cc1	54.8*	1.2	3.3	-22.2	-5.3	31.4	-0.3	8.6
CCOC(=O)/C=C/C(=O)Nc1cc(S(=O)(=O)Nc2ccc(OC)cc2)ccc1N1CCOCC1	75.0*	8.1	-2.2	10.4	-51.5	71.8*	0.8	11.3
CC(C)=CCN1CCN(CCC2=C(C)CCCC2(C)C)CC1CCO (stereo not given)	-4.3	-2.8	-23.4	14.6	17.8	·	·	·
C=Cc1ccc(Cn2c(C)c(C(=O)NCc3ccccc3C(F)(F)F)sc2=O)cc1	-9.6	·	0.8	·	·	·	·	·
O=C1CSC(=S)N1Nc1ccccc1	-17.4	·	2.1	2.8	·	·	·	·
CCN(CC(=O)NCc1ccc(Cl)cc1)C(=O)/C=C/c1ccc(C#N)cc1	51.1*	0.1	-1.5	10.4	9.2	33.9	0.4	6.9
O=C(c1cc2cc(Br)ccc2o1)N1CCN(c2ccccc2)CC1	53.2*	-3.4	-6.6	7.7	10.0	37.2	1.2	7.7
